From ChEMBL document CHEMBL3808388 (J Med Chem, 2016)
Calls of active or inactive are those of the source. The rule behind the calls is not given here.

Experiments:
Rhodopsin kinase GRK1 = target: T1, Rhodopsin kinase GRK1 (Homo sapiens, UniProt Q15835); assay: Inhibition of GRK1 (unknown origin) using tubulin as substrate by SDS-PAGE method
T1 sequence (Q15835 whole entry): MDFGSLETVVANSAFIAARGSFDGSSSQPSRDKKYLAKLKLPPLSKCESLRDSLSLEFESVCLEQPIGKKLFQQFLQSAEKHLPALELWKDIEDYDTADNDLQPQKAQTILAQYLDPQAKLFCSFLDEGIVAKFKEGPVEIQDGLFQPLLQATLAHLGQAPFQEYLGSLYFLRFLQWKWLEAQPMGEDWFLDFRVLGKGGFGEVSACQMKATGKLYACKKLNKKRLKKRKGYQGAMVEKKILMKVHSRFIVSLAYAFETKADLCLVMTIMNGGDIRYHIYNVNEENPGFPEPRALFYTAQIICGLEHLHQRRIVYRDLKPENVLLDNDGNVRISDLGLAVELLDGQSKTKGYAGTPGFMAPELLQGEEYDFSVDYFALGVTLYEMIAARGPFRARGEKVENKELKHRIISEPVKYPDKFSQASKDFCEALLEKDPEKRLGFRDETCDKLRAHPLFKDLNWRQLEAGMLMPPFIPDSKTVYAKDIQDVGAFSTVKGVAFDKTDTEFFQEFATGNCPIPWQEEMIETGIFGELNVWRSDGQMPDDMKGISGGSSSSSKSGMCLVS

[1] = target: G protein-coupled receptor kinase 5 (Homo sapiens, UniProt P34947); assay: Inhibition of GRK5 (unknown origin) using tubulin as substrate by SDS-PAGE method
G protein-coupled receptor kinase 5, sequence (P34947 whole entry): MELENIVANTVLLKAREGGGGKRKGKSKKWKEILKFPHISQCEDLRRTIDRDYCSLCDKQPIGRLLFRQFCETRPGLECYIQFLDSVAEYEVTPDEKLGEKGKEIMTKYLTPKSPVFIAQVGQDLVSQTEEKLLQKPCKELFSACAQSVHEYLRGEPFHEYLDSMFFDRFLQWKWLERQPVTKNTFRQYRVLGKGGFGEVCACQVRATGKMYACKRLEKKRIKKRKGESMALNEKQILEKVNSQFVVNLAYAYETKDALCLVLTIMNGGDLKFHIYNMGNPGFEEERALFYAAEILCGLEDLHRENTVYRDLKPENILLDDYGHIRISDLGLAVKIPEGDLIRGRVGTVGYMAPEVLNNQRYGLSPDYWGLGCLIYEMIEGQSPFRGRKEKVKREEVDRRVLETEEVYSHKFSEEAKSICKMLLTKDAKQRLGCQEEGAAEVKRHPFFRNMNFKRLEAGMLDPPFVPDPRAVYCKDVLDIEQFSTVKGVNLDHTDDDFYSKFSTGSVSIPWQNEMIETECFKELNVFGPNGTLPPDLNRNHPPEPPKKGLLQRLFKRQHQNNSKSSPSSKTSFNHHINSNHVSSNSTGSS

[2] = Inhibition of PKA (unknown origin) using CREBtide as substrate by ADP-Glo kinase assay; parameters: species or system Homo sapiens
Summary of the method: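 ADP-Glo luminescence assay following the manufacturer's protocol. Inhibition curves were fitted from luminescence. IC50s are averages of three separate experiments, each run in duplicate.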

[3] = target: T2, Rho-associated protein kinase 1 (Homo sapiens, UniProt Q13464); assay: Inhibition of ROCK1 (unknown origin) at 10 uM by ADP-Glo kinase assay
Summary of the method: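 ADP-Glo luminescence assay following the manufacturer's protocol. Percent inhibition was read at a single 10 μM inhibitor concentration.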
Target sequence in this assay (Q13464 2-1354 limits assumed): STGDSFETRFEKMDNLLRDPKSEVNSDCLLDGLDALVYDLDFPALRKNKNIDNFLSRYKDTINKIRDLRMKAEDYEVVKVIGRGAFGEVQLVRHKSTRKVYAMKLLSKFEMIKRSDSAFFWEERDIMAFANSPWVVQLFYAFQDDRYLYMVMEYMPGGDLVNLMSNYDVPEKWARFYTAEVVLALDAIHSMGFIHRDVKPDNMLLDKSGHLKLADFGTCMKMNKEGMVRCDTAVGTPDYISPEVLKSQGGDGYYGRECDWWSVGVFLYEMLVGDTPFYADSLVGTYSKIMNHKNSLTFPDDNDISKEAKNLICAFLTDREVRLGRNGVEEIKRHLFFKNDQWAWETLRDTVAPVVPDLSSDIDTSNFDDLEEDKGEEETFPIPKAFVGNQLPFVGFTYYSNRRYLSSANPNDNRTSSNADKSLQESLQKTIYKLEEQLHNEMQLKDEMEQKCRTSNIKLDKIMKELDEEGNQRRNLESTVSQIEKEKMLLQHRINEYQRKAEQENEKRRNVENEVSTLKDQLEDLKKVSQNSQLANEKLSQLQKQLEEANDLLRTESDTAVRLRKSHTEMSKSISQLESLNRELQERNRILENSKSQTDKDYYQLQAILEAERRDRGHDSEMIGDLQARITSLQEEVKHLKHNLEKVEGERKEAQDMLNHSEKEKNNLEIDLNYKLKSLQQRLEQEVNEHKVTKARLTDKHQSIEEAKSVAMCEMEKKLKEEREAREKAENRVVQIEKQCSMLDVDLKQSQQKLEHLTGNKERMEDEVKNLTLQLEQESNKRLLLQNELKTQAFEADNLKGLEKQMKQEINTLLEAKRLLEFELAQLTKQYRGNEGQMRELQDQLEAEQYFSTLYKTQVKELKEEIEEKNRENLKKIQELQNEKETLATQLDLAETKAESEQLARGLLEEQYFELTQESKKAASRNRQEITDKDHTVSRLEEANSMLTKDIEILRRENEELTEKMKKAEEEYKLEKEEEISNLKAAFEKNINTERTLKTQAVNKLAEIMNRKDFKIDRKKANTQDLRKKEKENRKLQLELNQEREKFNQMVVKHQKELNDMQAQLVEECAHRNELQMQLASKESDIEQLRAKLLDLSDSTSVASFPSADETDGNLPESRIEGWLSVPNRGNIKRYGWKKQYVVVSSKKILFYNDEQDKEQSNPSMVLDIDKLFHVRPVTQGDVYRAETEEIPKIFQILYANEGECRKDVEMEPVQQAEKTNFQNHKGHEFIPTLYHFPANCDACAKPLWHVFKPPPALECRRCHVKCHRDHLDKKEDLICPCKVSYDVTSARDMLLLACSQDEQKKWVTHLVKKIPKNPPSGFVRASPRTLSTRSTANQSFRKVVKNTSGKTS

[4] = target: T2, Rho-associated protein kinase 1; assay: Inhibition of ROCK1 (unknown origin) by ADP-Glo kinase assay
Target sequence in this assay (Q13464 whole entry): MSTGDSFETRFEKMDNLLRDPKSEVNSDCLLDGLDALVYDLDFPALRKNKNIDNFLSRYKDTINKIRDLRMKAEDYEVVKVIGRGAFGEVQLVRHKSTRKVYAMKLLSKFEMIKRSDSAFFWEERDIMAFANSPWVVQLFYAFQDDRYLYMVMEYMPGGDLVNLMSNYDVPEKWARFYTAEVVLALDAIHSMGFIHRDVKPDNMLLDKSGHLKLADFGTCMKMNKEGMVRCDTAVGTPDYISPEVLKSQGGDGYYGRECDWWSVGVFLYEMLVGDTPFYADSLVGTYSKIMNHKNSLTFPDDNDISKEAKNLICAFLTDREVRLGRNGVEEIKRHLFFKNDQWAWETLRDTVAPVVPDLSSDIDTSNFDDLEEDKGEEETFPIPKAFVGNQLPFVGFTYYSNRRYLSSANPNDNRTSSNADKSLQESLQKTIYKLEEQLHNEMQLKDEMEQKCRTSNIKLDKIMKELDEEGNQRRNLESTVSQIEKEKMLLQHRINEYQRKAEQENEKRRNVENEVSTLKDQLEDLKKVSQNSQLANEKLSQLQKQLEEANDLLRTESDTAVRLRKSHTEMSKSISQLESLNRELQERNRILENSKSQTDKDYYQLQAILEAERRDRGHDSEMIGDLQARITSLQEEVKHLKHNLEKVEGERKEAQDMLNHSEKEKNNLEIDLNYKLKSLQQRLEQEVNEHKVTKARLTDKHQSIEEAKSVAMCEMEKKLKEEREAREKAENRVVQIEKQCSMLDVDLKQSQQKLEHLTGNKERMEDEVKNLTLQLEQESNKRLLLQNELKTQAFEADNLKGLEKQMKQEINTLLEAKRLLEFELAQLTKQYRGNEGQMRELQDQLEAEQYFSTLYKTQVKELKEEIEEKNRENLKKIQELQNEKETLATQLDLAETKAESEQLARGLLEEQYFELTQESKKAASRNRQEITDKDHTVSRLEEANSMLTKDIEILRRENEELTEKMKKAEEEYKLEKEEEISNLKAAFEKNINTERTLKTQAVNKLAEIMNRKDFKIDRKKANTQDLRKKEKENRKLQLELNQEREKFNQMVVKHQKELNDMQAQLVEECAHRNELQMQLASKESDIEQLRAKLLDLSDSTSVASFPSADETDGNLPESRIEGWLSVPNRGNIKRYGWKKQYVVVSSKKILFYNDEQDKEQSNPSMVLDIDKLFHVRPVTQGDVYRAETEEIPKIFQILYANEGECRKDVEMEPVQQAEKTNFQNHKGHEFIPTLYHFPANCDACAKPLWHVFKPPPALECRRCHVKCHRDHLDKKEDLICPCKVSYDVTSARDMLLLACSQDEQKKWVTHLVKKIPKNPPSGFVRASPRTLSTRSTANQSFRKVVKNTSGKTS

[5] = target: T3, Beta-adrenergic receptor kinase 1 (Mus musculus) (UniProt Q99MK8); assay: Inhibition of GRK2 in C57BL/6 mouse cardiomyocytes assessed as increase in contractility at 0.5 uM preincubated for 10 mins followed by beta adrenergic receptor agonist isoproterenol addition for 2 mins; assay type: cell-based
T3 sequence (whole entry): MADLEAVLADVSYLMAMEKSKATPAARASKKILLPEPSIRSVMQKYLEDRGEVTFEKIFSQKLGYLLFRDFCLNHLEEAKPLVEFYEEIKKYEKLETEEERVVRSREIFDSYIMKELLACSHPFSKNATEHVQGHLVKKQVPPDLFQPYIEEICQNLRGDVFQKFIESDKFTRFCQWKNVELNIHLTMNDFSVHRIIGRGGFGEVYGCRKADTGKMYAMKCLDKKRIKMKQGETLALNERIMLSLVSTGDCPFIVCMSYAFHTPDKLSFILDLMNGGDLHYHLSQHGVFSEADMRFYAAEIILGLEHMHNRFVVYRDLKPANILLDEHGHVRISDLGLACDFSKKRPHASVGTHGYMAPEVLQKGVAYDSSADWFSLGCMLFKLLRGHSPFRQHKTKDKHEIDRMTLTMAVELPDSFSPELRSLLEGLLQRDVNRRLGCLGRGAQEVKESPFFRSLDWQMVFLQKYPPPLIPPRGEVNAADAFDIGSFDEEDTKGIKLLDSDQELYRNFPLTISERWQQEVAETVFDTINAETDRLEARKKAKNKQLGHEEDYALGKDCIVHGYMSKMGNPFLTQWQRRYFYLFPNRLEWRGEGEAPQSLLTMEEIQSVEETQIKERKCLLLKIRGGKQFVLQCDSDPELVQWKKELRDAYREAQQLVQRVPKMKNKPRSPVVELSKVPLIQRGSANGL

[6] = target: T3, Beta-adrenergic receptor kinase 1 (Mus musculus); assay: Inhibition of GRK2 in C57BL/6 mouse cardiomyocytes assessed as increase in contractility at 1 uM preincubated for 10 mins followed by beta adrenergic receptor agonist isoproterenol addition for 2 mins; assay type: cell-based

Row | SMILES | IC50 (Rhodopsin kinase GRK1) [µM] | IC50 [1] [µM] | IC50 [2] [µM] | inhibition [3] [%] | IC50 [4] [µM] | Activity [5] | Activity [6]
1 | CC1=C(C(=O)Nc2ccc3[nH]ncc3c2)C(c2ccc(F)c(C(=O)NCCc3ccncc3)c2)NC(=O)N1 (stereo unspecified) | > 100 | – | > 100 | – | 0.084 | – | –
2 | CC1=C(C(=O)Nc2ccc3c(c2)OCO3)C(c2ccc(F)c(C(=O)NCc3ccccn3)c2)NC(=O)N1 (stereo unspecified) | > 100 | > 100 | > 100 | – | – | – | –
3 | Fc1ccc([C@@H]2CCNC[C@H]2COc2ccc3c(c2)OCO3)cc1 [PAROXETINE] | – | – | > 100 | 10 | – | – | –
4 | COc1ccccc1CNC(=O)c1cc(C2NC(=O)NC(C)=C2C(=O)Nc2ccc3[nH]ncc3c2)ccc1F (stereo unspecified) | 16 | 2.3 | > 100 | – | – | – | –
5 | COc1cccc(OC)c1CNC(=O)Cc1cc(C2NC(=O)NC(C)=C2C(=O)Nc2ccc3[nH]ncc3c2)ccc1F (stereo unspecified) | > 100 | > 100 | > 100 | – | – | – | –
6 | CC1=C(C(=O)Nc2ccc3[nH]ncc3c2)C(c2ccc(F)c(C(=O)NCc3ccccc3)c2)NC(=O)N1 (stereo unspecified) | 71 | 4.7 | > 100 | – | – | – | –
7 | CC1=C(C(=O)N(C)c2ccc3[nH]ncc3c2)C(c2ccc(F)c(C(=O)NCc3c(C)cccc3C)c2)NC(=O)N1 (stereo unspecified) | > 100 | – | > 100 | – | 2.1 | – | –
8 | CC1=C(C(=O)Nc2ccc3[nH]ncc3c2)C(c2ccc(F)c(C(=O)O)c2)NC(=O)N1 (stereo unspecified) | > 100 | – | 78.1 | – | 0.19 | – | –
9 | CC1=C(C(=O)Nc2ccc3[nH]ncc3c2)C(c2ccc(F)c(CC(=O)NCc3c(C)cccc3C)c2)NC(=O)N1 (stereo unspecified) | > 100 | – | > 100 | – | – | – | –
10 | CCCn1c(CNc2cccc(C(=O)NCc3c(F)cccc3F)c2)nnc1-c1ccncn1 | 9 | 2.2 | – | 10 | – | – | –
11 | CC1=C(C(=O)Nc2ccc3[nH]ncc3c2)C(c2ccc(F)cc2)NC(=O)N1 (stereo unspecified) [GSK-180736A] | > 100 | – | – | – | 0.1 | – | Active
12 | CC1=C(C(=O)Nc2ccc3[nH]ncc3c2)C(c2ccc(F)c(C(=O)NCc3ccccn3)c2)NC(=O)N1 (stereo unspecified) | 3.9 | – | > 100 | – | – | Active | –
13 | CC1=C(C(=O)Nc2ccc3[nH]ncc3c2)C(c2ccc(F)c(C(=O)NCc3cccc(F)c3)c2)NC(=O)N1 (stereo unspecified) | 11.9 | – | > 100 | – | – | – | –
14 | CC1=C(C(=O)Nc2ccc3[nH]ncc3c2)C(c2ccc(F)c(C(=O)NCCc3ccccn3)c2)NC(=O)N1 (stereo unspecified) | > 100 | 6.2 | > 100 | – | – | – | –

The next lines start with the values.

Row | IC50 (Rhodopsin kinase GRK1) [µM] | IC50 [1] [µM] | IC50 [2] [µM] | inhibition [3] [%] | IC50 [4] [µM] | Activity [5] | Activity [6] | SMILES
15 | > 100 | > 100 | > 100 | – | – | – | – | CC1=C(C(=O)Nc2ccc3[nH]ncc3c2)C(c2ccc(F)c(C(=O)NCc3c(Cl)cccc3Cl)c2)NC(=O)N1 (stereo unspecified)
16 | > 100 | > 100 | > 100 | 22 | – | – | – | CC1=C(C(=O)Nc2ccc3[nH]ncc3c2)C(c2ccc(F)c(C(=O)NCc3c(C(F)(F)F)cccc3C(F)(F)F)c2)NC(=O)N1 (stereo unspecified)
17 | > 100 | – | > 100 | – | – | – | – | CC1=C(C(=O)Nc2ccc3[nH]ncc3c2)C(c2ccc(F)c(C(=O)NCCc3c(C)cccc3C)c2)NC(=O)N1 (stereo unspecified)
18 | > 100 | – | > 100 | – | – | – | – | CC1=C(C(=O)Nc2ccc3[nH]ncc3c2)C(c2ccc(F)c(C(=O)NCc3ncccc3C)c2)NC(=O)N1 (stereo unspecified)
19 | – | 1.8 | – | – | 0.012 | – | – | CC1=C(C(=O)Nc2ccc3[nH]ncc3c2)C(c2ccc(F)c(C(=O)NCc3nccc4ccccc34)c2)NC(=O)N1 (stereo unspecified)
20 | > 100 | > 100 | > 100 | 0 | – | Active | – | COc1cccc(OC)c1CNC(=O)c1cc(C2NC(=O)NC(C)=C2C(=O)Nc2ccc3[nH]ncc3c2)ccc1F (stereo unspecified)
21 | > 100 | 8.1 | > 100 | – | – | – | – | COc1ccc(CNC(=O)c2cc(C3NC(=O)NC(C)=C3C(=O)Nc3ccc4[nH]ncc4c3)ccc2F)cc1 (stereo unspecified)
22 | > 100 | > 100 | > 100 | – | – | – | – | CC1=C(C(=O)Nc2ccc3[nH]ncc3c2)C(c2ccc(F)c(C(=O)NCc3cc(C(F)(F)F)cc(C(F)(F)F)c3)c2)NC(=O)N1 (stereo unspecified)
23 | > 100 | 5 | > 100 | – | 0.11 | Active | – | CC1=C(C(=O)Nc2ccc3[nH]ncc3c2)C(c2ccc(F)c(C(=O)NCc3c(F)cccc3F)c2)NC(=O)N1 (stereo unspecified)
24 | > 100 | > 100 | > 100 | – | – | – | – | CC1=C(C(=O)Nc2ccc3[nH]ncc3c2)C(c2ccc(F)c(CC(=O)NCc3c(C(F)(F)F)cccc3C(F)(F)F)c2)NC(=O)N1 (stereo unspecified)
25 | > 100 | – | > 100 | – | – | – | Active | CC1=C(C(=O)Nc2ccc3[nH]ncc3c2)C(c2ccc(F)c(C(=O)NCc3c(C)cccc3C)c2)NC(=O)N1 (stereo unspecified)
26 | > 100 | > 100 | > 100 | – | 0.56 | – | – | CNC(=O)c1cc(C2NC(=O)NC(C)=C2C(=O)Nc2ccc3[nH]ncc3c2)ccc1F (stereo unspecified)
27 | > 100 | 3.8 | > 100 | – | – | – | – | COc1cccc(CNC(=O)c2cc(C3NC(=O)NC(C)=C3C(=O)Nc3ccc4[nH]ncc4c3)ccc2F)c1 (stereo unspecified)
